In brackets after ≈: the same amount, converted by molar mass.
How the values were obtained:
Format in all cases: functional
Bacillus subtilis = assay: Antibacterial activity against Bacillus subtilis MTCC 441 by broth dilution method
How it was run: (§1)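 Test bacteria kept on nutrient agar slants and subcultured in Petri dishes before testing. Nutrient agar and nutrient broth media. Compounds dissolved in acetone. MIC determined by broth dilution.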

Staphylococcus aureus = assay: Antibacterial activity against Staphylococcus aureus MTCC 96 by broth dilution method; how it was run: as §1
Pseudomonas aeruginosa = assay: Antibacterial activity against Pseudomonas aeruginosa MTCC 1688 by broth dilution method; how it was run: as §1
Escherichia coli = assay: Antibacterial activity against Escherichia coli MTCC 443 by broth dilution method; how it was run: as §1
Candida albicans [1] = assay: Antifungal activity against Candida albicans MTCC 227 at 150 ug/ml by agar cup diffusion method; details: read-out: IZ
How it was run: (§2)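 Agar cup diffusion on autoclaved potato dextrose agar (15 lb/inch², 20 min). A week-old culture was spread over the solidified agar, and 6 mm cups were bored. Compounds were in DMSO at 100–150; amphotericin-B reference at 50; DMSO control. Plates held at 28 °C for 48 h. Inhibition zone diameter read in mm.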

Aspergillus niger [2] = assay: Antifungal activity against Aspergillus niger MTCC 1344 at 150 ug/ml by agar cup diffusion method; details: read-out: IZ; how it was run: as §2
Candida albicans [3] = assay: Antifungal activity against Candida albicans MTCC 227 at 50 ug/ml by agar cup diffusion method; details: MTCC 227, read-out: IZ
Saccharomyces cerevisiae = assay: Antifungal activity against Saccharomyces cerevisiae MTCC 36 at 50 ug/ml by agar cup diffusion method; details: MTCC 36, read-out: IZ; how it was run: as §2
Rhizopus arrhizus [4] = assay: Antifungal activity against Rhizopus oryzae MTCC 262 at 50 ug/ml by agar cup diffusion method; details: MTCC 262, read-out: IZ; how it was run: as §2
Aspergillus niger [5] = assay: Antifungal activity against Aspergillus niger MTCC 1344 at 50 ug/ml by agar cup diffusion method; details: MTCC 1344, read-out: IZ; how it was run: as §2
Rhizopus arrhizus [6] = assay: Antifungal activity against Rhizopus oryzae MTCC 262 at 100 ug/ml by agar cup diffusion method; details: read-out: IZ; how it was run: as §2
Rhizopus arrhizus [7] = assay: Antifungal activity against Rhizopus oryzae MTCC 262 at 150 ug/ml by agar cup diffusion method; details: read-out: IZ; how it was run: as §2
Candida albicans [8] = assay: Antifungal activity against Candida albicans MTCC 227 at 100 ug/ml by agar cup diffusion method; details: read-out: IZ; how it was run: as §2
Aspergillus niger [9] = assay: Antifungal activity against Aspergillus niger MTCC 1344 at 100 ug/ml by agar cup diffusion method; details: read-out: IZ; how it was run: as §2

| MIC (Bacillus subtilis) | MIC (Staphylococcus aureus) | MIC (Pseudomonas aeruginosa) | MIC (Escherichia coli) | Compound | zone of inhibition at 150 µg/mL (Candida albicans [1]) | zone of inhibition at 150 µg/mL (Aspergillus niger [2]) | zone of inhibition at 50 µg/mL (Candida albicans [3]) | zone of inhibition at 50 µg/mL (Saccharomyces cerevisiae) | zone of inhibition at 50 µg/mL (Rhizopus arrhizus [4]) | zone of inhibition at 50 µg/mL (Aspergillus niger [5]) | zone of inhibition at 100 µg/mL (Rhizopus arrhizus [6]) | zone of inhibition at 150 µg/mL (Rhizopus arrhizus [7]) | zone of inhibition at 100 µg/mL (Candida albicans [8]) | zone of inhibition at 100 µg/mL (Aspergillus niger [9]) |
| --- | --- | --- | --- | --- | --- | --- | --- | --- | --- | --- | --- | --- | --- | --- |
| 150 µg/mL (≈ 394 µM) | 37.5 µg/mL (≈ 98.6 µM) | 75 µg/mL (≈ 197 µM) | 37.5 µg/mL (≈ 98.6 µM) | N#Cc1c(-c2ccccc2)cc(C(F)(F)F)c2c3n(nc12)[C@H]1C=CC[C@H]1CN3 | 9 mm | 10 mm | – | – | – | – | – | – | – | – |
| – | – | – | – | C[C@@H]1[C@H](O)[C@@H](C)/C=C/C=C/C=C/C=C/C=C/C=C/C=C/[C@H](O[C@@H]2O[C@H](C)[C@@H](O)[C@H](N)[C@@H]2O)C[C@@H]2O[C@](O)(C[C@@H](O)C[C@@H](O)[C@H](O)CC[C@@H](O)C[C@@H](O)CC(=O)O[C@H]1C)C[C@H](O)[C@H]2C(=O)O [AMPHOTERICIN B] | – | – | 22 mm | 23 mm | 26 mm | 23.5 mm | – | – | – | – |
| – | – | – | – | N#Cc1c(C(F)(F)F)cc(-c2ccccc2)c2c3n(nc12)C(c1ccccc1)CCN3 (configuration not stated) | – | – | – | – | – | – | 8 mm | 10 mm | – | – |
| 75 µg/mL (≈ 159 µM) | 37.5 µg/mL (≈ 79.4 µM) | 75 µg/mL (≈ 159 µM) | 37.5 µg/mL (≈ 79.4 µM) | N#Cc1c(-c2ccccc2)cc(C(F)(F)F)c2c3n(nc12)[C@@]1(c2ccccc2)CCCC[C@H]1CN3 | 11 mm | 10 mm | – | – | – | – | – | 9 mm | 9 mm | – |
| 75 µg/mL (≈ 196 µM) | 150 µg/mL (≈ 392 µM) | 75 µg/mL (≈ 196 µM) | 150 µg/mL (≈ 392 µM) | C=CC1(C)CCNc2c3c(-c4ccccc4)cc(C(F)(F)F)c(C#N)c3nn21 (configuration not stated) | – | – | – | – | – | – | – | – | – | – |
| 75 µg/mL (≈ 173 µM) | 75 µg/mL (≈ 173 µM) | 75 µg/mL (≈ 173 µM) | 37.5 µg/mL (≈ 86.7 µM) | CC1(c2ccccc2)CCNc2c3c(C(F)(F)F)cc(-c4ccccc4)c(C#N)c3nn21 (configuration not stated) | 9 mm | – | – | – | – | – | – | 12 mm | 8 mm | – |
| 150 µg/mL (≈ 377 µM) | 150 µg/mL (≈ 377 µM) | 150 µg/mL (≈ 377 µM) | 75 µg/mL (≈ 188 µM) | N#Cc1c(C(F)(F)F)cc(-c2ccccc2)c2c3n(nc12)[C@H]1OCCC[C@H]1CN3 | 10 mm | – | – | – | – | – | – | 9 mm | 8 mm | – |
| 50 µg/mL (≈ 119 µM) | 50 µg/mL (≈ 119 µM) | 50 µg/mL (≈ 119 µM) | 25 µg/mL (≈ 59.7 µM) | N#Cc1c(-c2ccccc2)cc(C(F)(F)F)c2c3n(nc12)C(c1ccccc1)CCN3 (configuration not stated) | – | – | – | – | – | – | – | – | – | – |
| 75 µg/mL (≈ 174 µM) | 150 µg/mL (≈ 348 µM) | 150 µg/mL (≈ 348 µM) | 75 µg/mL (≈ 174 µM) | N#Cc1c(-c2ccccc2)cc(C(F)(F)F)c2c3n(nc12)[C@H]1c2ccccc2C[C@H]1CN3 | – | 9 mm | – | – | – | – | 7 mm | 9 mm | – | – |
| 150 µg/mL (≈ 377 µM) | 75 µg/mL (≈ 188 µM) | 150 µg/mL (≈ 377 µM) | 75 µg/mL (≈ 188 µM) | N#Cc1c(-c2ccccc2)cc(C(F)(F)F)c2c3n(nc12)[C@H]1OCCC[C@H]1CN3 | – | – | – | – | – | – | 9 mm | – | – | – |
| 150 µg/mL (≈ 392 µM) | 75 µg/mL (≈ 196 µM) | 150 µg/mL (≈ 392 µM) | 150 µg/mL (≈ 392 µM) | C=CC1(C)CCNc2c3c(C(F)(F)F)cc(-c4ccccc4)c(C#N)c3nn21 (configuration not stated) | 8 mm | 8 mm | – | – | – | – | – | – | 7 mm | 7 mm |
| 150 µg/mL (≈ 380 µM) | 75 µg/mL (≈ 190 µM) | 75 µg/mL (≈ 190 µM) | 37.5 µg/mL (≈ 95.1 µM) | N#Cc1c(-c2ccccc2)cc(C(F)(F)F)c2c3n(nc12)[C@H]1C=CCC[C@H]1CN3 | 8 mm | 12 mm | – | – | – | – | 8 mm | 12 mm | 7 mm | 10 mm |

Source: ChEMBL document CHEMBL1149772, “GdCl(3) catalysed Grieco condensation: a facile approach for the synthesis of novel pyrimidine and annulated pyrimidine fused indazole derivatives in single pot under mild conditions and their anti-microbial activity” (2008)
